Results reported in ChEMBL document CHEMBL1146090, “Similarity based virtual screening: a tool for targeted library design” (J Med Chem, 2006).

Key:
[1] = Viability of HL cells at 50 uM; format: cell-based; details: human, read-out: Activity
In short: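 Viable HL cells counted through intracellular LDH after 3 days exposure to 50 μM agent. Medium removed, cells washed twice and lysed, then LDH measured with the same kit. Percentage derived against LDH from unexposed cultures. Mean of four replicates, single experiment.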

HL = assay: Cytotoxicity against HL cells at 50 uM; format: functional
Chlamydia pneumoniae [2] = assay: Antibacterial activity against Chlamydia pneumoniae in HL cells at 1 uM; format: functional
In short: (§1)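 HL host cells (RPMI 1640, 10% FBS, 2 mM L-glutamine, 37 °C, 5% CO2) seeded 5×10^4/well; after 24 h, confluent monolayers inoculated by centrifugation (550 × g, 60 min) with C. pneumoniae Kajaani 7 EBs, 4×10^5 IFU/mL. Agent added in antibiotic-free medium plus 0.5 μg/mL cycloheximide; 72 h, 37 °C. Methanol-fixed; europium-labelled genus-specific antibody, time-resolved fluorometry. Two experiments on different days, six replicates each, averaged.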

Chlamydia pneumoniae [3] = assay: Antibacterial activity against Chlamydia pneumoniae in HL cells at 70 uM; format: functional; in short: as §1
Chlamydia pneumoniae [4] = assay: Antibacterial activity against Chlamydia pneumoniae in HL cells at 5 uM; format: functional; in short: as §1
Chlamydia pneumoniae [5] = assay: Antibacterial activity against Chlamydia pneumoniae in HL cells at 50 uM; format: functional; in short: as §1

| SMILES | viability at 50 µM [1] [%] | cytotoxicity (HL) [%] | inhibition at 1 µM (Chlamydia pneumoniae [2]) [%] | inhibition at 70 µM (Chlamydia pneumoniae [3]) [%] | inhibition at 5 µM (Chlamydia pneumoniae [4]) [%] | inhibition at 50 µM (Chlamydia pneumoniae [5]) [%] |
| --- | --- | --- | --- | --- | --- | --- |
| N=C(NOC(=O)Nc1cccc(Cl)c1)c1ccc2nonc2c1 | 99.3 | 1.1 | 0 | 99.3 | 6.8 | 85.5 |
| O=C(Nc1cccc(-c2nc3ccccc3[nH]2)c1)c1ccccc1 | 95.5 | 1.2 | 14.6 | 69.1 | 19.7 | 69.6 |
| N=C(NOC(=O)Nc1ccccc1)c1ccc2nonc2c1 | 100 | 0 | 0 | 72.5 | 0.2 | 56.1 |
| c1ccc(-c2cc3ncnc(NCc4ccc5c(c4)OCO5)c3s2)cc1 | 98.2 | 0.4 | 2.1 | 71.2 | 58.8 | 68.6 |
| Nc1nc(Nc2ccccc2)nc(Nc2ccccc2)n1 | 83.4 | 3.7 | 0 | 100 | 0 | 72.8 |
| Nc1nc(Nc2ccc(Cl)cc2)nc(-c2cc(Cl)ccc2O)n1 | 95 | 1.4 | 0 | 83.9 | 76 | 79.8 |
| O=C(Nc1ccc2c(c1)OCCO2)c1cccc(COc2cc(Cl)ccc2Cl)c1 | 86.2 | 2.3 | 0 | 93.6 | 15.3 | 81.8 |
| O=C(Nc1cccc(-c2nc3ccccc3[nH]2)c1)c1cccs1 | 98 | 1.2 | 39.5 | 92.6 | 41.2 | 90.5 |
